Screening results: PubChem, several laboratories
An excerpt weighted towards active compounds, which were near 4.4% of everything screened.
AI-2 QS modul – Vibrio harveyi AI-2 quorum sensing modulators, primary screen, JMH597 strain, luminescence/OD600 ratio. Vibrio harveyi JMH597 AI-2 luminescence/OD600 ratio, 9 h; active compounds read low; strain lacks LuxN and CqsS sensors; 0 = neutral-control median. hit rate 0.4% among 300,000. activity change, % at 7.5 µM; in the data active = activity change below about -75%, passing the limit was not always enough;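 note: luminescence divided by OD600 gain over 9 h not by final OD600 alone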
TbMetRS inhib – T. brucei MetRS inhibitors, primary screen, biochemical, luminescence; purified T. brucei MetRS, ATP depletion, Kinase-Glo luminescence; inhibition, % at 11.9 µM; hit rate 0.4% among 360,000; AID 624268, 2012;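 active = inhibition above a per-plate cutoff of the control wells' mean inhibition plus 3 SD, cut at about 5.5% in these data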;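 note: 0% = DMSO wells median and 100% = median of wells with control inhibitor compound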
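Measured by: Kinase-Glo luciferase luminescence reporting remaining unconsumed ATP. Material: purified T. brucei MetRS enzyme. Doses: 11.9 µM compound single dose, 0.9% DMSO. Medium: HEPES buffer containing pyrophosphatase, BSA, spermine, DTT. Times: 15 min preincubation, 2 h reaction, all 25 °C. Reagent: methionine, ATP and bulk E. coli tRNA.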
AHR act – AHR activators, primary screen, cell-based, luminescence, luciferase reporter, human; Aryl hydrocarbon receptor (Homo sapiens), P35869; AHR-responsive luciferase reporter cells; activation, % at 5 µM; hit rate 2.5% among 320,000; AID 2796, 2010; in the data active = activation above about 47%;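 note: 0% = vehicle wells and 100% = reference agonist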
m5-HT2A agonist – mouse Htr2a agonists via beta-arrestin recruitment, primary screen, cell-based, luminescence | hit rate 0.66% among 360,000 | activation, % at 7.6 µM | CHO-K1 mHTR2A beta-arrestin complementation; percent of 30 µM serotonin response | 5-hydroxytryptamine receptor 2A (Mus musculus), P35363;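 active = activation above a run cutoff, the mean activation of all tested compounds plus 3 SD, cut at about 14% in these data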;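 note: 0% = plate median of compound wells and 100% = 30 µM serotonin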
Target sequence (P35363 whole entry, looked up): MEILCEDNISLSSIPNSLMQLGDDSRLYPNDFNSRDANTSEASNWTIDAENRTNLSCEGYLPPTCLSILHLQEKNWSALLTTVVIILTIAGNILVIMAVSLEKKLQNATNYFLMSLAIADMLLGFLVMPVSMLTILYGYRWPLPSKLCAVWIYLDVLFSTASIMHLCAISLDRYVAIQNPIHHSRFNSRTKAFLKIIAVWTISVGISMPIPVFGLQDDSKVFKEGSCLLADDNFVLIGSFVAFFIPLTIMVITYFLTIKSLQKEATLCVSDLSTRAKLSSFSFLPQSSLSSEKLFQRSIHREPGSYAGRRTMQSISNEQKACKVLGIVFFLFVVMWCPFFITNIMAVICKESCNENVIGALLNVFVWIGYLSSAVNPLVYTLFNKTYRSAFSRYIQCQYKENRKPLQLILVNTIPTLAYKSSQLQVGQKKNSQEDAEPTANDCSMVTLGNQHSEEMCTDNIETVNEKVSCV
MsrA inh – bovine MsrA enzyme inhibitors, primary screen, biochemical, absorbance, HTS | hit rate 0.75% among 360,000 | inhibition, % at 15.5 µM | purified bovine MsrA, absorbance read-out; in the data active = inhibition above about 4.5%;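 note: 0% = vehicle wells with enzyme and 100% = reference inhibitor wells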
MsrA act – bovine MsrA enzyme activators, primary screen, biochemical, absorbance, HTS. activation, % at 10.6 µM. purified bovine MsrA, absorbance read-out. Methionine sulfoxide reductase A (Bos taurus). hit rate 0.3% among 360,000. AID 602163, 2012; in the data active = activation above about 7.5%;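 note: 0% = vehicle and 100% = reference activator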
MsrA activ conf – bovine MsrA activators, retest, confirmation, biochemical, absorbance, HTS | shares compounds with MsrA act | purified bovine MsrA, absorbance read-out | activation, % at 10.6 µM | hit rate 12% among 1,000 | AID 602270, 2012; in the data active = activation above about 4%;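 note: enzyme coupled to thioredoxin and thioredoxin reductase with NADPH; 0% = vehicle wells and 100% = reference activator wells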
* hit, by the source's call; / = no result given; ! = not active in a repeat.

SMILES	AI-2 QS modul	TbMetRS inhib	AHR act	m5-HT2A agonist	MsrA inh	MsrA act	MsrA activ conf
O=c1sc(N2CCN(c3ccc(F)cc3)CC2)nc2ccsc12	12.9	0.0	-5.2	2.5	0.8	7.8*	-1.6
CC(Sc1nnc(-c2ccco2)n1C)C(=O)NC1CCCC1 (stereo not drawn)	/	0.1	-2.3	-0.5	0.4	16.7*	-2.8
Cc1cccc(NC(=O)NCC(c2ccc(F)cc2)N2CCN(C)CC2)c1 (stereo not drawn)	9.6	0.6	12.0	-9.5	-0.6	-3.5	/
Cc1cc(OCC(=O)N(Cc2ccco2)C2CCS(=O)(=O)C2)cc(C)c1Cl (stereo not drawn)	18.2	0.4	5.1	5.4	1.1	0.0	/
COc1cc(/C=N/NC(=O)c2ccc(-c3ccccc3)cc2)cc(OC)c1OC	17.7	-0.8	11.4	-1.7	0.4	-4.4	/
COc1ccc(NC(=O)NC(C)c2ccccc2)cc1 (stereo not drawn)	1.6	0.0	/	-5.0	-0.9	17.3*	-1.4
COc1ccc(N2CC(C(=O)OCC(=O)Nc3cc(C)on3)CC2=O)cc1 (stereo not drawn)	23.6	-0.2	-1.2	1.6	0.0	8.0*	-3.1
O=C(C1CCN(S(=O)(=O)N2CCOCC2)CC1)N1CCN(c2ccccc2)CC1	32.7	0.1	-1.4	3.1	0.0	10.2*	-1.7
CC(=O)c1cc(C)c(OC(=O)c2ccccc2)c(C)c1	/	-0.4	/	6.6	0.4	-9.8	/
Cc1c(C(=O)O)sc(S(=O)(=O)N2CCN(C(=O)CC(C)c3ccccc3)CC2)c1C(=O)O (stereo not drawn)	/	-0.1	/	5.4	-0.8	-1.1	/
c1ccc(-c2noc(-c3ccc4ccccc4c3)n2)cc1	36.5	-0.2	38.3	0.5	-0.1	-2.7	/
COc1ccc(Cl)cc1NC(=O)CN(C)CC(=O)Nc1ccc(Br)cc1	/	0.7	1.7	-0.8	-0.3	8.9*	1.1
COCCn1nnnc1CN1CCN(c2cccc(C(F)(F)F)c2)CC1	4.0	-1.1	5.1	-5.0	-1.0	8.4*	1.2
Cc1ccc(S(=O)(=O)Nc2cccc3cccnc23)cc1	25.4	-0.4	3.4	-8.2	-0.8	11.1*	-2.0
CN(C)c1ccc(C=c2c3ccccc3n3c2cc(-c2ccccc2)[n+]3C)cc1	/	-0.4	/	-10.3	2.1	9.8*	1.4
CC(C)(C)c1ccc(OCCC(=O)NCC(c2cccs2)N2CCOCC2)cc1 (stereo not drawn)	6.1	-0.4	-0.8	1.0	-1.4	13.5*	0.7
Cc1cccc(-c2nnc(-c3ccc4ccccc4c3)o2)c1	/	-0.1	/	-0.2	-0.8	-0.6	/
O=C(c1cccc([N+](=O)[O-])c1)c1cc2ccccc2o1	-1.6	0.0	-4.0	2.6	0.7	8.8*	0.2
CC1CCN(CCCNC(=O)c2cn(C)c3ccc(S(=O)(=O)N4CCCC4)cc3c2=O)CC1	-3.3	0.0	-0.7	4.5	2.7	7.9*	-0.4
CC(=O)Nc1cccc(-c2ccnc3c2CC(C)(C(=O)Nc2cccc(NS(C)(=O)=O)c2)O3)c1 (stereo not drawn)	/	-0.5	/	-5.9	-1.0	-5.7	/
Cc1cccc(C)c1OCC(=O)NNC(=O)CNC(=O)c1ccc(OC(F)F)cc1	/	-0.4	-0.8	-1.6	-0.6	8.1*	-1.4
O=C(NCc1ccc(OC(F)(F)F)cc1)C1CCC(=O)N(C2CC2)C1 (stereo not drawn)	10.8	-0.3	/	2.8	1.6	-7.7	/
COc1cccc(-c2cc(C(F)(F)F)n3nc(N)nc3n2)c1	12.7	-0.6	68.5*	-0.1	2.8	13.8*	-3.0
O=C(NCc1ccccc1F)C1CC(=O)N(c2ccc3c(c2)OCCO3)C1 (stereo not drawn)	7.2	0.4	7.6	0.5	-0.4	9.5*	-1.8
CCN(CCCNC(=O)CCn1c(=S)[nH]c2cc3c(cc2c1=O)OCO3)c1cccc(C)c1	12.2	-0.3	1.9	2.5	0.3	8.1*	-1.7
SMILES	AI-2 QS modul	TbMetRS inhib	AHR act	m5-HT2A agonist	MsrA inh	MsrA act	MsrA activ conf
C[C@@H](CSc1ccccc1)CN1CC[C@H](C(C)(C)C)CCC1=O	13.6	-0.2	-1.1	0.1	1.2	8.2*	-0.8
CCN(CC)C(=O)CSc1ncnc2sc(-c3ccccc3)cc12	16.4	-0.5	19.1	-5.8	1.6	7.7*	1.2
CCN(CC)S(=O)(=O)c1ccc(N2CC(C(=O)Nc3cccc(C(=O)NC4CC4)c3)CC2=O)cc1 (stereo not drawn)	/	-0.1	/	0.4	1.0	-6.8	/
COc1ccc(NS(=O)(=O)c2cc(C)ccc2NC(=O)c2cc(C)oc2C)cc1	20.6	-0.6	19.1	-1.8	-0.7	9.3*	-0.7
O=C(NCSc1ccnc(SCNC(=O)c2ccc(F)cc2)n1)c1ccc(F)cc1	11.5	0.1	-0.2	-1.7	1.3	8.5*	2.4
CCOC(=O)C1=C[C@@H](C(C)(C)C)N(S(=O)(=O)c2ccc([N+](=O)[O-])cc2)[C@H]1c1ccccc1Cl	/	/	/	/	1.6	/	/
CCOC(=O)c1sc(=S)n(-c2ccccc2)c1SC	-6.5	-0.6	-1.0	1.8	3.2	9.2*	-5.5
COc1ccc(NC(C)=O)cc1S(=O)(=O)NC(C)c1ccc(-n2ccnc2)cc1 (stereo not drawn)	/	0.0	1.9	-3.1	0.0	-4.0	/
Cc1cc(C)c2c(c1)N[C@H](c1cccs1)[C@@H]1CCO[C@H]21	12.3	-0.6	3.9	-2.4	-0.5	-1.8	/
Cn1nc(C(=O)OCC(=O)c2ccc(Cl)cc2)c2ccccc2c1=O	/	-0.1	1.2	2.2	-0.5	-4.8	/
c1ccc(-c2cccs2)nc1	11.4	0.0	-1.6	1.5	-0.7	-1.8	/
CCCS(=O)(=O)N1CCCC(C(=O)N2CCC(Cc3ccccc3)CC2)C1 (stereo not drawn)	41.9	1.0	-3.2	-0.9	-1.0	7.7*	-0.3
NC(=S)NN=C1CSSC1	/	-0.4	/	-4.7	/	14.5*	23.4*
CCCCNC(=O)C[C@H]1C[C@@]2(C(=O)OC)C(=C[C@H](C(C)C)O[C@@H]2C2CC2)N(Cc2ccccc2)C1=O	/	/	/	/	0.1	/	/
CN(C)/C=C(/C(=O)c1ccccc1)n1cncn1	14.3	0.0	-2.4	1.5	-0.7	-1.7	/
N#Cc1cnn(-c2ccc([N+](=O)[O-])cc2[N+](=O)[O-])c1N	/	-0.1	/	2.7	-0.4	8.3*	1.5
COc1ccc(CC(=O)Nc2sc3c(c2C(N)=O)CCCC3)cc1	12.2	-0.1	0.4	-1.9	0.4	8.4*	-1.9
CC(C)(C)n1nc(C2CC2)c(Br)c1NC(=O)c1ccc(Cl)cc1	/	/	/	/	0.7	/	/
